Test results reported in ChEMBL document CHEMBL1177728, “Discovery and optimization of boronic acid based inhibitors of autotaxin” (J Med Chem, 2010).

molecular target: Autotaxin (Homo sapiens, UniProt Q13822); experiment: Inhibition of 6x-histidine-tagged human recombinant ATX expressed in HEK293 cells assessed as lysophosphatidulcholine release at 5 uM; format: cell-based
Procedure, shortened: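 LPC (18:1) choline release: ATX (~40 nM) secreted by transfected HEK293 cells into serum-free medium, TALON-purified, in 50 mM Tris-HCl pH 7.4 with 0.01% Triton X-100. Substrate added as 80 μM LPC with 10 mM MgCl2 and CaCl2, 3 h at 37 C. Choline read at 405 nm by choline oxidase/HRP/ABTS with compound-absorbance correction. IC50 over 10 concentrations (0.01–30 μM); inhibition at 5 μM final.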

| inhibition [%] | SMILES |
| --- | --- |
| 10 | COc1cc(/C=C2\SC(=O)N(Cc3ccccn3)C2=O)ccc1OCc1ccc(C(=O)O)cc1 |
| 15 | CCCCCN1C(=O)S/C(=C\c2ccc(OCc3ccc(C(=O)O)cc3)c(OC)c2)C1=O |
| 26 | COc1cc(/C=C2\SC(=O)N(Cc3cccc(Br)c3)C2=O)ccc1OCc1ccc(C(=O)O)cc1 |
| 29 | COc1cc(/C=C2\SC(=O)N(Cc3cccc(Cl)c3)C2=O)ccc1OCc1ccc(C(=O)O)cc1 |
| 72 | COc1cc(/C=C2\SC(=O)N(Cc3ccccc3Br)C2=O)ccc1OCc1ccc(C(=O)O)cc1 |
| 17 | COc1cc(/C=C2\SC(=O)N(CC(=O)c3ccc([N+](=O)[O-])cc3)C2=O)ccc1OCc1ccc(C(=O)O)cc1 |
| 41 | COc1cc(/C=C2\SC(=O)N(Cc3ccccc3F)C2=O)ccc1OCc1ccc(C(=O)O)cc1 |
| 23 | COc1cc(/C=C2\SC(=O)N(Cc3ccc(Br)cc3)C2=O)ccc1OCc1ccc(C(=O)O)cc1 |
| 44 | COc1cc(/C=C2\SC(=O)N(Cc3cccc(C#N)c3)C2=O)ccc1OCc1ccc(C(=O)O)cc1 |
| 31 | COc1cc(/C=C2\SC(=O)N(Cc3ccc(C(=O)O)cc3[N+](=O)[O-])C2=O)ccc1OCc1ccc(C(=O)O)cc1 |
| 30 | COC(=O)c1cccc(CN2C(=O)S/C(=C\c3ccc(OCc4ccc(C(=O)O)cc4)c(OC)c3)C2=O)c1 |
| 20 | COc1cccc(CN2C(=O)S/C(=C\c3ccc(OCc4ccc(C(=O)O)cc4)c(OC)c3)C2=O)c1 |
| 10 | COc1cc(/C=C2/SC(=O)N(Cc3c(F)c(F)c(F)c(F)c3F)C2=O)ccc1OCc1ccc(C(=O)O)cc1 |
| 13 | COc1cc(/C=C2\SC(=O)N(Cc3ccc(F)cc3C(F)(F)F)C2=O)ccc1OCc1ccc(C(=O)O)cc1 |
| 17 | COc1cc(/C=C2\SC(=O)N(Cc3cccnc3)C2=O)ccc1OCc1ccc(C(=O)O)cc1 |
| 99 | O=C1S/C(=C\c2ccc(OCc3ccc(B(O)O)cc3)cc2)C(=O)N1Cc1ccc(F)cc1 |
| 46 | COc1cc(/C=C2\SC(=O)N(Cc3cccc(C(F)(F)F)c3)C2=O)ccc1OCc1ccc(C(=O)O)cc1 |

| inhibition [%] | SMILES |
| --- | --- |
| 28 | COc1cc(/C=C2\SC(=O)N(Cc3ccccc3C(F)(F)F)C2=O)ccc1OCc1ccc(C(=O)O)cc1 |
| 23 | COc1cc(/C=C2\SC(=O)N(CC(=O)c3ccc(Br)cc3)C2=O)ccc1OCc1ccc(C(=O)O)cc1 |
| 38 | COc1cc(/C=C2/SC(=O)N(Cc3c(Cl)cccc3Cl)C2=O)ccc1OCc1ccc(C(=O)O)cc1 |
| 5 | COc1cc(/C=C2\SC(=O)N(C(C)c3ccccc3)C2=O)ccc1OCc1ccc(C(=O)O)cc1 (stereo not drawn) |
| 42 | COc1cc(/C=C2\SC(=O)N(Cc3ccc(CC(=O)O)cc3)C2=O)ccc1OCc1ccc(C(=O)O)cc1 |
| 12 | COc1cc(/C=C2\SC(=O)N(Cc3ccc(OC(F)(F)F)cc3)C2=O)ccc1OCc1ccc(C(=O)O)cc1 |
| 0 | COc1cc(/C=C2\SC(=O)N(CCN3C(=O)c4ccccc4C3=O)C2=O)ccc1OCc1ccc(C(=O)O)cc1 |
| 64 | COc1cc(/C=C2\SC(=O)N(Cc3cccc(F)c3)C2=O)ccc1OCc1ccc(C(=O)O)cc1 |
| 31 | COC(=O)c1ccc(CN2C(=O)S/C(=C\c3ccc(OCc4ccc(C(=O)O)cc4)c(OC)c3)C2=O)cc1 |
| 17 | COc1cc(/C=C2\SC(=O)N(Cc3ccccc3C#N)C2=O)ccc1OCc1ccc(C(=O)O)cc1 |
| 57 | COc1cc(/C=C2\SC(=O)N(Cc3ccccc3Cl)C2=O)ccc1OCc1ccc(C(=O)O)cc1 |
| 48 | COc1cc(/C=C2\SC(=O)N(Cc3cccc([N+](=O)[O-])c3)C2=O)ccc1OCc1ccc(C(=O)O)cc1 |
| 32 | COc1cc(/C=C2\SC(=O)N(Cc3ccc(C(F)(F)F)cc3)C2=O)ccc1OCc1ccc(C(=O)O)cc1 |
| 11 | COc1ccc(CN2C(=O)S/C(=C\c3ccc(OCc4ccc(C(=O)O)cc4)c(OC)c3)C2=O)cc1 |
| 4 | COc1cc(/C=C2\SC(=O)N(C(c3ccccc3)c3ccccc3)C2=O)ccc1OCc1ccc(C(=O)O)cc1 |
| 49 | COc1cc(/C=C2\SC(=O)N(Cc3ccc(C(=O)O)cc3)C2=O)ccc1OCc1ccc(C(=O)O)cc1 |
